In ChEMBL document CHEMBL3045436, “Synthesis and antiviral activities of antofine analogues with different C-6 substituent groups” (2013):

Legend:
Assay type in all cases: functional
[1] = tested on: Tobacco mosaic virus; experiment: Antiviral activity against Tobacco mosaic virus (TMV) in tobacco plant leaf assessed as curative effect at 100 ug/ml after 3 to 4 days
Procedure, shortened: (§1)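 Whole plants of N. tabacum var. Xanthi nc at the same leaf age. Whole leaves dip-inoculated with TMV (6.0 × 10−3 mg/mL), then washed with water and dried. Compound smeared on the left half-leaf, solvent on the right as control. Local lesions counted 3−4 days after inoculation, three replicates. Inhibition % calculated from mean lesion numbers versus control.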

[2] = tested on: Tobacco mosaic virus; experiment: Antiviral activity against Tobacco mosaic virus (TMV) in tobacco plant leaf assessed as curative effect at 500 ug/ml after 3 to 4 days; procedure, shortened: as §1
[3] = tested on: Tobacco mosaic virus; experiment: Antiviral activity against Tobacco mosaic virus (TMV) in tobacco plant leaf assessed as inactivation effect at 100 ug/ml after 3 to 4 days
Procedure, shortened: (§2)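 TMV mixed with an equal volume of compound solution for 30 min. The mixture was inoculated on the left half of N. tabacum var. Xanthi nc leaves, and virus mixed with solvent on the right half as control. Local lesions recorded 3−4 days after inoculation, three replicates. Inhibition % calculated from mean lesion numbers versus control.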

[4] = tested on: Tobacco mosaic virus; experiment: Antiviral activity against Tobacco mosaic virus (TMV) in tobacco plant leaf assessed as inactivation effect at 500 ug/ml after 3 to 4 days; procedure, shortened: as §2
[5] = tested on: Tobacco mosaic virus; experiment: Antiviral activity against Tobacco mosaic virus (TMV) in tobacco plant leaf assessed as protection effect at 500 ug/ml after 3 to 4 days
Procedure, shortened: (§3)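 Compound smeared on the left half of growing N. tabacum var. Xanthi nc leaves of the same age, solvent on the right half as control. Leaves inoculated with TMV 12 h later. Local lesions counted 3−4 days after inoculation, three replicates. Inhibition % = (control − treated mean lesions)/control × 100.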

[6] = tested on: Tobacco mosaic virus; experiment: Antiviral activity against Tobacco mosaic virus (TMV) in tobacco plant leaf assessed as protection effect at 100 ug/ml after 3 to 4 days; procedure, shortened: as §3
[7] = tested on: Tobacco mosaic virus; experiment: Antiviral activity against Tobacco mosaic virus (TMV) in tobacco leaf juice at 100 ug/ml after 72 hr by half-leaf method
Procedure, shortened: (§4)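 Detached leaf (half-leaf) assay in Nicotiana tabacum var. Xanthi nc, 5−6 growth stage. Whole leaf inoculated with TMV (5.88 × 10−2 μg/mL) by juice-leaf rubbing, then cut in half along the main vein. One half soaked 20 min in compound solution, the other in double-distilled water. Halves cultured 72 h at 25 °C. At least three replicates. Inhibition % = (control − treated mean local lesions)/control × 100.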

[8] = tested on: Tobacco mosaic virus; experiment: Antiviral activity against Tobacco mosaic virus (TMV) in tobacco leaf juice at 500 ug/ml after 72 hr by half-leaf method; procedure, shortened: as §4

Row | Structure (SMILES) | inhibition at 100 µg/mL [1] [%] | inhibition at 500 µg/mL [2] [%] | inhibition at 100 µg/mL [3] [%] | inhibition at 500 µg/mL [4] [%] | inhibition at 500 µg/mL [5] [%] | inhibition at 100 µg/mL [6] [%] | inhibition at 100 µg/mL [7] [%] | inhibition at 500 µg/mL [8] [%]
1 | COc1cc2c3c(c4ccc(O)cc4c2cc1OC)CN1CCC[C@H]1C3 | 23.2 | 49.6 | 17.8 | 46.2 | 43.2 | 19.5 | 21.3 | 52.2
2 | COc1cc2c3c(c4ccc(OCCO)cc4c2cc1OC)CN1CCC[C@@H]1C3 | 42.8 | 74.2 | 40.9 | 70.4 | 71.6 | 39.5 | 47.5 | 78.2
3 | COc1cc2c3c(c4ccc(OCCO)cc4c2cc1OC)CN1CCC[C@H]1C3 | 18.6 | 44 | 12 | 40.5 | 42.3 | 10.5 | 10 | 43.9
4 | COc1cc2c3c(c4ccc(OC(C)=O)cc4c2cc1OC)CN1CCC[C@H]1C3 | 22.4 | 59.4 | 19.3 | 58.5 | 54.2 | 16.2 | 30.6 | 68.7
5 | CCOc1ccc2c3c(c4cc(OC)c(OC)cc4c2c1)C[C@H]1CCCN1C3 | 27.2 | 49.7 | 28.5 | 43.7 | 40.2 | 10.4 | 32.5 | 50
6 | CCOc1ccc2c3c(c4cc(OC)c(OC)cc4c2c1)C[C@@H]1CCCN1C3 | 24.3 | 51.1 | 23 | 53.2 | 48 | 28.5 | 25.6 | 56.2
7 | C#CCOc1ccc2c3c(c4cc(OC)c(OC)cc4c2c1)C[C@H]1CCCN1C3 | 36.1 | 59.3 | 38.9 | 52.8 | 58.6 | 39.7 | 43.7 | 61.2
8 | C#CCOc1ccc2c3c(c4cc(OC)c(OC)cc4c2c1)C[C@@H]1CCCN1C3 | 45.5 | 74.9 | 42.4 | 70 | 71.6 | 40.9 | 48.6 | 75
9 | COc1cc2c3c(c4ccc(OCC#N)cc4c2cc1OC)CN1CCC[C@@H]1C3 | 44.1 | 75.1 | 38.7 | 72.3 | 74.5 | 42.3 | 40 | 79.3
10 | COc1cc2c3c(c4ccc(OCC#N)cc4c2cc1OC)CN1CCC[C@H]1C3 | 30.4 | 57.8 | 27.9 | 58.2 | 54.3 | 26.3 | 31.5 | 60
11 | COc1cc2c3c(c4ccc(O)cc4c2cc1OC)CN1CCC[C@@H]1C3 | 42 | 72.4 | 33.5 | 65.3 | 60.4 | 35.4 | 40 | 70.5
12 | COc1ccc2c3c(c4cc(OC)c(OC)cc4c2c1)C[C@H]1CCCN1C3 [(-)-ANTOFINE] | 33.4 | 62.5 | 29.4 | 58 | 55.7 | 32.3 | 30.4 | 65.8
13 | COc1ccc2c3c(c4cc(OC)c(OC)cc4c2c1)C[C@@H]1CCCN1C3 [HYPOESTESTATIN 1] | 28.4 | 56.4 | 26.7 | 55.5 | 51.1 | 37.2 | 30.5 | 60.2
14 | CNCC(=O)N[C@@H](CO)C(=O)N[C@H]1[C@H](O)[C@@H](O)[C@H](n2ccc(N)nc2=O)O[C@@H]1C(N)=O [NINGNANMYCIN] | 23.1 | 58.7 | 25 | 54.2 | 57.9 | 38.4 | 26.8 | 69.3
